Experimental data: ChEMBL document CHEMBL1142961, “Novel selective inhibitors of the zinc plasmodial aminopeptidase PfA-M1 as potential antimalarial agents” (J Med Chem, 2007)
≈ marks a conversion by molar mass, not a printed value.

How the values were obtained:
[1] = molecular target: T1, Aminopeptidase N (Sus scrofa) (UniProt P15145); assay: Inhibition of pig kidney microsomal APN at 10 uM
T1 sequence (whole entry): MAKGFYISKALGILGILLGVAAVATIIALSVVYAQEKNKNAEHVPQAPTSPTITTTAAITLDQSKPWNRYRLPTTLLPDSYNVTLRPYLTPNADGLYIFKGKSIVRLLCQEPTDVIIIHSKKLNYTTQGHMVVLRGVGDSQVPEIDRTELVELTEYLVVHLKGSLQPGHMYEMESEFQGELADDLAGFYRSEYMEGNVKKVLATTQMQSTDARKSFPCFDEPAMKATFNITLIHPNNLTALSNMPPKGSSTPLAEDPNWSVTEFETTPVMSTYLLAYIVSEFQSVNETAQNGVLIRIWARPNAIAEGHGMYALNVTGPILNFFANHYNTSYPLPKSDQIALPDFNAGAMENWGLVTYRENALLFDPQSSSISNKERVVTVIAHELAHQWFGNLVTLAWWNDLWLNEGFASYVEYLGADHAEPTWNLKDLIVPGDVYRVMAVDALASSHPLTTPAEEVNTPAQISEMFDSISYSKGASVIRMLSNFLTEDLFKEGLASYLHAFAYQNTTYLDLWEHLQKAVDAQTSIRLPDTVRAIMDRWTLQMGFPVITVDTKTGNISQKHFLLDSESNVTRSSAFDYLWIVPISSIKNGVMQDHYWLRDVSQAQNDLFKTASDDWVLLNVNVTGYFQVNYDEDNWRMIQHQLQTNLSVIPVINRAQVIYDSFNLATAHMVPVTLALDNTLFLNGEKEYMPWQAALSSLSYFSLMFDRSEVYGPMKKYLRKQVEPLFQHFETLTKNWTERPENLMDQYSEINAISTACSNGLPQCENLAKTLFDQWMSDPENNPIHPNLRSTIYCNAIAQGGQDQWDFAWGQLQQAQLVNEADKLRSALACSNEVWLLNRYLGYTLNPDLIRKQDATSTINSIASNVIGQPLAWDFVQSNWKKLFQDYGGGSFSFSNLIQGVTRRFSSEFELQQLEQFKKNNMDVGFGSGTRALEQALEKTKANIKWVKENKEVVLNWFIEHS
Procedure, shortened: (§1)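 Porcine kidney microsomal APN (ammonium sulfate suspension) diluted 600-fold in 25 mM Tris-HCl pH 7.4. Preincubated with inhibitor for 10 min at room temperature, then Leu-pNA added (0.3 mM stock). Hydrolysis followed at 405 nm at room temperature. Rates normalized to a no-inhibitor control. Single point at 10 µM; IC50 from concentration-velocity curves. Bestatin used as reference.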

[2] = molecular target: T2, Aminopeptidase N (Plasmodium falciparum FcB1/Columbia, UniProt O96935); assay: Inhibition of Plasmodium falciparum FcB1 M1 aminopeptidase
T2 sequence (O96935 whole entry): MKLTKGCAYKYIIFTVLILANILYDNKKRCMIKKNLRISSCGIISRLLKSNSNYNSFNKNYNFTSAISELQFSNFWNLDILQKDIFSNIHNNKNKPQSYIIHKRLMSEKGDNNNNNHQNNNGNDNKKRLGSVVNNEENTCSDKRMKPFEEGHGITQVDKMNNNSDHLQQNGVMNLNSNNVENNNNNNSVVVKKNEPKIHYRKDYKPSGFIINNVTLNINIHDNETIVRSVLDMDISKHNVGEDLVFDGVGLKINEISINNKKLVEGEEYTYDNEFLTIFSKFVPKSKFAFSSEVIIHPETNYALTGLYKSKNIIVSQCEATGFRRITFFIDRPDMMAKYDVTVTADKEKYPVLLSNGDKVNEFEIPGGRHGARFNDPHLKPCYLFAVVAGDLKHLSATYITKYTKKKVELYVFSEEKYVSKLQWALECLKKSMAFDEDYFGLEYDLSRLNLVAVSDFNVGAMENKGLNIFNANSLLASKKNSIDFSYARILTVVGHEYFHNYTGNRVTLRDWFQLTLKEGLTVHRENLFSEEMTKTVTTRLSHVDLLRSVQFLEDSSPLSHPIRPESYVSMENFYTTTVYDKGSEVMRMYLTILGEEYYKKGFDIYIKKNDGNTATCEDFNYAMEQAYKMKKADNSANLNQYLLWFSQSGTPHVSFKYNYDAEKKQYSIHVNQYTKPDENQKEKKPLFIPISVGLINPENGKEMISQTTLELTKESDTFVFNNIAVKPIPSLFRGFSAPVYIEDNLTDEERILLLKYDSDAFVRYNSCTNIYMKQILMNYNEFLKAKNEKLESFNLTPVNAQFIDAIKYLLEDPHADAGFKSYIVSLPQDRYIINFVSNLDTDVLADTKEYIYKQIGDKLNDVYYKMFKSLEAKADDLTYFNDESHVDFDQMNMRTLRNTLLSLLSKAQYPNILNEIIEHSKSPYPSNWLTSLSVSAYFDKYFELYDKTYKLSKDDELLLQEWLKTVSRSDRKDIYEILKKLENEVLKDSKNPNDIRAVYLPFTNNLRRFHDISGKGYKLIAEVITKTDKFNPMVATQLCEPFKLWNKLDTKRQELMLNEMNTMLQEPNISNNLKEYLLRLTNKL
Procedure, shortened: (§2)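 Native enzyme purified from P. falciparum FcB1, diluted 10-fold in 25 mM Tris-HCl pH 7.4. Preincubated with inhibitor for 10 min at room temperature, then Leu-pNA substrate added (0.3 mM stock, Km 0.099 mM). Kinetics followed at 405 nm at room temperature. Initial velocities normalized to a no-inhibitor control. Single-point screen at 10 µM; IC50 from velocity versus inhibitor concentration curves. Bestatin used as reference.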

[3] = Stability in Zucker FA/FA rat plasma at 37degC; type: ADME, organism-based; conditions: read-out: Stability (converted)
Procedure, shortened: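 Compound at 100 µM final in male Zucker FA/FA rat plasma, stirred at 37 °C. Samples taken from 0 to 96 h, acidified with 0.14 M phosphoric acid and spiked with internal standard. Extracted three times with AcOEt and quantified by LC-MS-MS (MRM). Half-life derived.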

[4] = tested on: Plasmodium falciparum; assay: Antimalarial activity against chloroquine-sensitive Plasmodium falciparum F32; type: functional, organism-based
Procedure, shortened: (§3)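 Asexual P. falciparum kept continuously on human erythrocytes; modified semiautomated microdilution method. Serially diluted drug added to asynchronous cultures (0.5% parasitemia, 1% final hematocrit) for 24 h at 37 °C, then [3H]hypoxanthine added per well. Growth inhibition from incorporated radioactivity relative to drug-free control on the same plate; IC50 from concentration-response curve, mean of three independent experiments.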

[5] = Selectivity ratio, IC50 for pig APN /IC50 for Plasmodium falciparum FcB1 M1
Procedure, shortened: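 Ratio of IC50 values (APN/PfA-M1) from two parallel assays: native PfA-M1 purified from P. falciparum FcB1 (diluted 10-fold) and porcine kidney microsomal APN (diluted 600-fold), both in 25 mM Tris-HCl pH 7.4. Enzyme was preincubated 10 min at room temperature with inhibitor, then Leu-pNA added (0.3 mM solution). Kinetics were read at 405 nm, initial velocities normalized to no-inhibitor controls, and IC50 was taken from velocity–concentration plots.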

[6] = Solubility at pH 7.4; type: physicochemical; conditions: buffer
Procedure, shortened: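 10 mM DMSO stock diluted 50-fold into PBS pH 7.4 or MeOH. Shaken for 24 h at room temperature, centrifuged and filtered at 0.45 µm. Analysed by LC-MS-MS; solubility taken as the PBS/MeOH mass-signal area ratio.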

[7] = tested on: Plasmodium falciparum; assay: Antimalarial activity against chloroquine-resistant Plasmodium falciparum FcB1; type: functional, organism-based; procedure, shortened: as §3
[8] = Distribution coefficient, log D at pH 7.4; type: physicochemical; conditions: octanol/water
Procedure, shortened: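 10 mM DMSO stock added to 1:1 octanol/PBS pH 7.4 and shaken for 2 h at room temperature. Phases separated and each quantified by LC-MS-MS. Log D taken as the log of the octanol/PBS concentration ratio from mass signals.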

[9] = molecular target: T3, Aminopeptidase N (Plasmodium falciparum FcB1/Columbia) (UniProt O96935); assay: Inhibition of Plasmodium falciparum FcB1 M1 aminopeptidase at 10 uM; procedure, shortened: as §2
T3 sequence (whole entry): T2 sequence (O96935 whole entry)

[10] = molecular target: T4, Aminopeptidase N (Sus scrofa, UniProt P15145); assay: Inhibition of pig kidney microsomal APN; procedure, shortened: as §1
T4 sequence (P15145 whole entry): T1 sequence (whole entry)

SMILES	inhibition [1]	IC50 [2]	half-life [3]	IC50 [4]	Ratio IC50 [5]	solubility [6]	IC50 [7]	logD [8]	inhibition [9]	IC50 [10]
O=C(NO)C(Cc1ccccc1)C(=O)NCc1ccc(F)cc1 (stereo not drawn)	72%	0.027 µM	0.75 h	57 µM	134	> 200 µM	59 µM	1.2	91%	3.62 µM
O=C(NO)/C(=C\c1ccccc1)C(=O)NCc1ccc(F)cc1	–	0.006 µM	22 h	13 µM	229	198 µM (≈ 62.2 µg/mL)	24 µM	1.1	–	1.37 µM
